Compound activity from PubChem BioAssay.
Only some compounds are listed: those with a hit (about 1.6% of all), similar ones and a draw of the others.
MT1-MMP act inh: inhibitors of human MT1-MMP activation. HT1080 RFP-PRO-GFP cells, GFP/RFP ratio fluorescence, overnight; percent of plate control window, DMSO zero. AID 651647. GFP/RFP ratio change, % at 20 µM. P50281. 360,000 compounds, 0.061% hits;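 active = GFP/RFP ratio change of at least 30% with cell ATP level not reduced by more than half and red fluorescence within 50% of control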
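Material: RFP-PRO-GFP reporter HT1080 cells. Dosing: single-point 20 µM compound, 1% DMSO. Controls: DMSO and RFP-L50D-GFP cell wells. Timing: cells overnight before dosing, compound overnight, 37 °C, 5% CO2. Measure: GFP/RFP fluorescence ratio.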
p-CIP stab down: p/CIP protein destabilization; F442A p/CIP-EGFP cells, EGFP fluorescence, 16 h; decrease of EGFP signal, % at 10 µM; 290,000 compounds, 0.01% hits; Q05BA5; AID 1984;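 active = EGFP signal decrease of at least 30% at 10 µM or well 3 SD below plate mean, unless failing retest; inactive = the rest, including hits failing retest or dose response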
Target sequence (Q05BA5 1-1403): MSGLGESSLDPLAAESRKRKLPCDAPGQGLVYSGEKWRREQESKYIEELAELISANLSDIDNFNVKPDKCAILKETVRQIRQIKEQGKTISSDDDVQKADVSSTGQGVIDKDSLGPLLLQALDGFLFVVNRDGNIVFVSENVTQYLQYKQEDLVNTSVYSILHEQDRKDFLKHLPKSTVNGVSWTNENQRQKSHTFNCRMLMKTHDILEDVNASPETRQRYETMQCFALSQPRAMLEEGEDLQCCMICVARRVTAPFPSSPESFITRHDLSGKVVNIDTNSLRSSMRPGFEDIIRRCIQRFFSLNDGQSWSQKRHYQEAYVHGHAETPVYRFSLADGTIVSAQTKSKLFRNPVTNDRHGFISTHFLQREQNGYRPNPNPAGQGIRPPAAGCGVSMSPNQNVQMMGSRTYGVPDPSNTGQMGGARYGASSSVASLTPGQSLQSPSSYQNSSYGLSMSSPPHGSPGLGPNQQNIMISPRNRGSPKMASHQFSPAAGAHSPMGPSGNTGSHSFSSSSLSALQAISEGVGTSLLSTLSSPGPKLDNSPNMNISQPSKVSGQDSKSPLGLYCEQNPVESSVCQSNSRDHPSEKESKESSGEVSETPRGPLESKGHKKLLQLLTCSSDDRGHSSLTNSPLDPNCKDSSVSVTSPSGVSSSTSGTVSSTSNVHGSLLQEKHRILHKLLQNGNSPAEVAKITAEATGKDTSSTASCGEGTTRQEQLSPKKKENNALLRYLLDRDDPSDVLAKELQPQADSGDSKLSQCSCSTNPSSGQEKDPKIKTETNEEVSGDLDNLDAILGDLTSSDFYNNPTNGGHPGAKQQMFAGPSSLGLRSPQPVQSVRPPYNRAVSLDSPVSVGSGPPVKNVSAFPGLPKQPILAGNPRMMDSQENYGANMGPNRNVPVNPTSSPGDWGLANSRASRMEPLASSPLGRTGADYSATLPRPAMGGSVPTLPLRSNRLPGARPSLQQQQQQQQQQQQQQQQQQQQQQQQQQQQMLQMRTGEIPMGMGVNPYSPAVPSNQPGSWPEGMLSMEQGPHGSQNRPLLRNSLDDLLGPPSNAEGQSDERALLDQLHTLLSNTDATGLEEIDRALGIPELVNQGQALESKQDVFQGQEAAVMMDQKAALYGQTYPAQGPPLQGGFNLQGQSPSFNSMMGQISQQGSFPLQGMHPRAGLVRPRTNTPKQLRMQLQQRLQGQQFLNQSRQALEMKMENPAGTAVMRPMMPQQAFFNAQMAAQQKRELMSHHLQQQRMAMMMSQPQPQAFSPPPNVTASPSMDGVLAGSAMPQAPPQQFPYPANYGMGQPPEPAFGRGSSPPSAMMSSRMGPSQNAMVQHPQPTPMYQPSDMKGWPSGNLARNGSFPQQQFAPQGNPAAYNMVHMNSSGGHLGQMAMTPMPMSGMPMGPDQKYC
bovine MsrA act: bovine methionine sulfoxide reductase A activation. activation, % at 10.6 µM. 360,000 compounds, 0.3% hits. AID 602163. purified bovine MsrA, absorbance read-out; in the data active = activation above about 7.5%
SKN-1 inh: blocks SKN-1 activity in C. elegans; C. elegans VP596 Pgst-4::GFP/RFP ratio, acrylamide-induced, 24 h; inhibition, % at 21.8 µM; 360,000 compounds, 0.49% hits;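 active = interference check ratio from 0.5 to 1.5 plus GFP to RFP signal ratio inhibition reaching or exceeding a fixed threshold, cut at about 30% in these data, passing the limit was not always enough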
MsrA inh: inhibits bovine methionine sulfoxide reductase A. purified bovine MsrA, absorbance read-out. inhibition, % at 15.5 µM. 360,000 compounds, 0.75% hits
MsrA inh confirm: bovine MsrA inhibition, confirmed | shares compounds with MsrA inh | purified bovine MsrA, absorbance read-out | inhibition, % at 15.5 µM | 2,300 compounds, 41% hits | AID 651822;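 note: coupled to thioredoxin reductase with NADPH and selenocystamine and DMSO as substrate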
Numbers stand for hits. Cut-off read from the data, not from the text of the source, unless noted: active = inhibition above about 4.5%; inactive = the rest.

`COc1ccc(C(=O)/C=C/c2ccsc2)cc1CSCC(=O)O` gave MT1-MMP act inh inactive, p-CIP stab down inactive, bovine MsrA act inactive, SKN-1 inh inactive, MsrA inh 4.7 and MsrA inh confirm inactive.
Screening C[C@H](CO)N1C[C@H](C)[C@@H](CN(C)C(=O)Nc2cccc(F)c2)OCc2cn(nn2)CCCC1=O returned MsrA inh inactive.
NS(=O)(=O)c1ccc(N/N=C/c2ccc(C(=O)O)cc2)c([N+](=O)[O-])c1 was read as MT1-MMP act inh inactive, p-CIP stab down inactive, bovine MsrA act inactive, SKN-1 inh inactive, MsrA inh 5.1 and MsrA inh confirm 4.9.
O=C(N/C(=C/c1ccc(Cl)cc1)c1nc2ccccc2[nH]1)c1ccco1 was read as MT1-MMP act inh inactive, p-CIP stab down inactive, bovine MsrA act inactive, SKN-1 inh inactive and MsrA inh inactive.
`Cc1ccc(S(=O)(=O)NCCNc2ccc([N+](=O)[O-])cc2C(F)(F)F)cc1` gave MT1-MMP act inh inactive, p-CIP stab down inactive, bovine MsrA act inactive, SKN-1 inh inactive, MsrA inh 29.3 and MsrA inh confirm 21.3.
Screening Cc1[nH]c2ccccc2c1CC(=O)Nc1ccc(Nc2cccnc2)c(-c2ccc(Oc3ccccc3)cc2)c1 returned MsrA inh inactive.
For Oc1cccc(/C=N/Nc2cc(N3CCOCC3)nc(N3CCOCC3)n2)c1 the results were MT1-MMP act inh inactive, p-CIP stab down inactive, bovine MsrA act inactive, SKN-1 inh inactive, MsrA inh 4.9 and MsrA inh confirm 6.2.
Screening COc1ccccc1/C=C/C(=O)NCC(=O)N/N=C(/C)c1ccco1 returned MT1-MMP act inh inactive, p-CIP stab down inactive, bovine MsrA act inactive, SKN-1 inh inactive and MsrA inh inactive.
Screening O=C1C(Cl)=C(NCCCN2CCOCC2)C(=O)N1CCc1ccccc1 returned MT1-MMP act inh inactive, p-CIP stab down inactive, bovine MsrA act inactive, SKN-1 inh inactive, MsrA inh 26.9 and MsrA inh confirm 25.2.
Screening CCOC(=O)c1c(-c2cccs2)csc1NC(C)=O returned MT1-MMP act inh inactive, p-CIP stab down inactive, bovine MsrA act inactive, SKN-1 inh inactive and MsrA inh inactive.
For CCOC(=O)CSC1=C(C#N)C(=O)NC(c2ccc(OC)cc2)S1 (stereo not drawn) the results were MT1-MMP act inh inactive, p-CIP stab down inactive, bovine MsrA act inactive, SKN-1 inh inactive, MsrA inh 6.6 and MsrA inh confirm 6.3.
For COc1ccc(-c2cc(C(F)(F)F)nc(SCCC(=O)N3CCN(C)CC3)n2)cc1 the results were MT1-MMP act inh inactive, bovine MsrA act inactive, SKN-1 inh inactive and MsrA inh inactive.
`COc1ccc(CCN2CCC(CN3C(=S)NC[C@@H]3Cc3ccccc3)CC2)cc1OC` gave MsrA inh inactive.
For COc1ccc(/C=C/C(=O)Nc2ccc(-n3nncc3-c3ccc(OC)c(OC)c3)cc2)cc1OC the results were MT1-MMP act inh inactive, p-CIP stab down inactive, bovine MsrA act inactive, SKN-1 inh inactive, MsrA inh 5.1 and MsrA inh confirm inactive.
CCOc1cc(/C=C2/NC(=O)N(CC(=O)OC)C2=O)ccc1O was read as MT1-MMP act inh inactive, p-CIP stab down inactive, bovine MsrA act inactive, SKN-1 inh inactive, MsrA inh 7.4 and MsrA inh confirm 5.8.
`COc1ccc(/C=N/Nc2ccccn2)cc1O` gave MT1-MMP act inh inactive, p-CIP stab down inactive, bovine MsrA act inactive, SKN-1 inh inactive, MsrA inh 6.1 and MsrA inh confirm inactive.
`CCOC(=O)Cn1cc(/C=N/NC(=O)c2ccc(C#N)cc2F)c2ccccc21` gave MT1-MMP act inh inactive, p-CIP stab down inactive, bovine MsrA act inactive, SKN-1 inh inactive, MsrA inh 6.2 and MsrA inh confirm inactive.
Screening Cc1nn(Cc2ccc(Cl)cc2)c(=O)n1N(C)c1ncc(C(F)(F)F)cc1Cl returned MT1-MMP act inh inactive, p-CIP stab down inactive, bovine MsrA act inactive, SKN-1 inh inactive, MsrA inh 15 and MsrA inh confirm 13.
COC(=O)c1oc(-c2ccccc2)nc1C was read as MT1-MMP act inh inactive, p-CIP stab down inactive, bovine MsrA act inactive, SKN-1 inh inactive and MsrA inh inactive.
Cc1nc(N2CCN(Cc3ccc(Cl)cc3)CC2)c2oc3ccccc3c2n1 was read as MT1-MMP act inh inactive, p-CIP stab down inactive, bovine MsrA act inactive, SKN-1 inh inactive and MsrA inh inactive.
Screening O=C(O)CC1S/C(=N/N=C/c2ccc(-c3ccc(Cl)cc3[N+](=O)[O-])o2)NC1=O (stereo not drawn) returned MT1-MMP act inh inactive, p-CIP stab down inactive, bovine MsrA act inactive, SKN-1 inh inactive, MsrA inh 4.9 and MsrA inh confirm 5.8.
C[C@H](CO)N1C[C@H](C)[C@H](CN(C)S(=O)(=O)c2cccs2)Oc2ncc(Br)cc2C1=O was read as MsrA inh inactive.
`O=C(COC(=O)c1ccccc1SCC(=O)NC1CCS(=O)(=O)C1)NC1CCS(=O)(=O)C1` (stereo not drawn) gave MT1-MMP act inh inactive, p-CIP stab down inactive, bovine MsrA act inactive, SKN-1 inh inactive and MsrA inh inactive.
COC(=O)[C@H]1[C@@H](O)[C@@]2(O)c3c(OC)cc(OC)cc3O[C@@]2(c2ccc(OC)cc2)[C@@H]1c1ccc(F)cc1 was read as MsrA inh inactive.
Screening Cc1cc(O)cc(=O)n1-c1cccc([N+](=O)[O-])c1 returned MsrA inh inactive.
For CCOC(=O)c1cc(C(=O)OCC)c(=O)[nH]c1N1CCCCC1 the results were MT1-MMP act inh inactive, p-CIP stab down inactive, bovine MsrA act inactive, SKN-1 inh inactive, MsrA inh 7.5 and MsrA inh confirm inactive.
COc1cc(C(=O)N/N=C/c2sc(N3CCOCC3)nc2-c2ccccc2)cc(OC)c1OC was read as MT1-MMP act inh inactive, p-CIP stab down inactive, bovine MsrA act inactive, SKN-1 inh inactive, MsrA inh 6.6 and MsrA inh confirm inactive.
Screening N#Cc1ccc(C(=O)N/N=C/c2cn(CC(=O)O)c3ccccc23)c(F)c1 returned MT1-MMP act inh inactive, p-CIP stab down inactive, bovine MsrA act inactive, SKN-1 inh inactive, MsrA inh 6.8 and MsrA inh confirm inactive.
O=C(/C=C/c1ccccc1[N+](=O)[O-])Nc1ccc(S(=O)(=O)Nc2ncccn2)cc1 was read as MT1-MMP act inh inactive, p-CIP stab down inactive, bovine MsrA act inactive, SKN-1 inh inactive and MsrA inh inactive.
COC(=O)C1=C(C)N(C)C(=NCc2ccccc2)NC1c1ccc(F)cc1 (stereo not drawn) was read as MsrA inh inactive.
Screening COc1ccc(-n2c(O)cnc2Nc2nc(C)cc(C)n2)cc1OC returned MT1-MMP act inh inactive, p-CIP stab down inactive, bovine MsrA act inactive, SKN-1 inh inactive, MsrA inh 15 and MsrA inh confirm 6.5.
CCc1ccc(Nc2nc(C)cc(C)n2)cc1 was read as MT1-MMP act inh inactive, p-CIP stab down inactive, bovine MsrA act inactive, SKN-1 inh inactive and MsrA inh inactive.
Cn1cnc([N+](=O)[O-])c1S(=O)(=O)Nc1ccccc1 was read as MT1-MMP act inh inactive, bovine MsrA act inactive, SKN-1 inh inactive, MsrA inh 16 and MsrA inh confirm 8.1.
